Screening data: PubChem BioAssay, several laboratories
Vif inh – inhibitors of HIV Vif. actives 0.35% (n = 340,000). inhibition, % at 7.49 µM. HEK293T cells, Vif self-association by quenched fluorescence, imaging, 24 h; in the data active means inhibition above about 50%, passing the limit was not always enough; inconclusive means no clear call, values can overlap the other calls; inactive means below about 31%
H9c2 TAG inh – triacylglycerol accumulation inhibition; H9c2 cells, Nile Red lipid (TAG) fluorescence; cells loaded with 200 µM oleic acid; inhibition, % at 12.5 µM; actives 0.66% (n = 230,000); AID 651582;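 active means pattern-corrected inhibition of lipid staining of at least 50% with the nuclear-stain viability signal not falling by more than 50%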;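 further: 0% = DMSO wells and 100% = triacsin C control wells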
SR-BI DiI-HDL act – SR-BI HDL lipid transfer activation; actives 0.096% (n = 320,000); activation, % at 12.5 µM; CHO ldlA[mSR-BI] cells, DiI-HDL uptake fluorescence, 3 h; 100 = double the neutral-control signal; AID 504775;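 active means mean replicate activation of at least 60% and every replicate at or above 60%; inconclusive means mean or all-replicate condition met, but not both; inactive means mean below 60% and not all replicates reaching 60%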;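 further: 0% = median plate neutral-control signal and 100% = twice that signal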
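Assay system: LDL receptor-deficient CHO ldlA cells overexpressing murine SR-BI / Medium: BSA-supplemented, HEPES-buffered Ham's F12, pH 7.4 / Probe or stimulus: DiI-labelled HDL at 10 µg/mL final / Timing: compound with DiI-HDL co-incubation, 3 h at 37 °C / Technique: bottom-read cell fluorescence after medium removal, ex 550/em 595 nm / Measure: HDL uptake via cellular fluorescence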
SMARCA2 activ – SMARCA2 function activation, primary screen; AID 652017; activation, % at 9.1 µM; actives 1% (n = 370,000); MG213 cells, MMTV-luciferase reporter, dexamethasone, overnight; in the data active means activation above about 7.8%;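 further: 0% = vehicle wells and 100% = reference activator wells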
SR-BI DiI inh – blocks mouse SR-BI lipid uptake from DiI-HDL; Q61009; AID 488896; actives 0.96% (n = 320,000); inhibition, % at 12.5 µM; ldlA[mSR-BI] CHO cells, DiI-HDL uptake fluorescence, 3 h;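 active means mean replicate inhibition of at least 70% and a set share of replicates each scoring 70 or more; inconclusive means meets just one of the two criteria; inactive means fails both criteria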;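 further: 0% = median of neutral control wells and 100% = median of positive control wells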
Target sequence (Q61009 whole entry, looked up): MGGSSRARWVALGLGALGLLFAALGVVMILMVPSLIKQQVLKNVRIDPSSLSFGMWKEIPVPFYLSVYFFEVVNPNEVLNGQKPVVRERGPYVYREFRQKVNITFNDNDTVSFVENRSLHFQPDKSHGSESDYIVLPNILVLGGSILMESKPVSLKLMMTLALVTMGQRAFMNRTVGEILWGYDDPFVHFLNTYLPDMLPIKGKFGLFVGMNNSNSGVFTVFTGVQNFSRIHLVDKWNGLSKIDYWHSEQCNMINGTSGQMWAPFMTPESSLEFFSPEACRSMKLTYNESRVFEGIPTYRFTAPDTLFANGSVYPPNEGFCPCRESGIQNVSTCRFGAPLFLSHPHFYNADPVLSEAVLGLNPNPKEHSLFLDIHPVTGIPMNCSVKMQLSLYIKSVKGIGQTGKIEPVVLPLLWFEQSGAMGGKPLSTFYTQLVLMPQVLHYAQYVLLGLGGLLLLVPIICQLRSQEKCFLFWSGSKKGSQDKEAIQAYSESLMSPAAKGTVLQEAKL
Starred values were filed as active, the others as inactive; ? = inconclusive; · = no result given. The list is not random: actives were taken first. Their share in the collection is about 2.5%.

SMILES	Vif inh	H9c2 TAG inh	SR-BI DiI-HDL act	SMARCA2 activ	SR-BI DiI inh
CN1C(=O)CSc2ccc(NC(=O)N3CCN(c4ccccc4)CC3)cc21	-0.7	·	-77.6	-2.0	77.5*
CCCCOc1ccccc1NC(=O)CC1SC(=NCC)N(CC)C1=O (stereo unspecified)	-10.6	·	-83.6	2.2	83.6*
C=C(C(=O)c1ccccc1)C(c1ccccc1)C(C)C(=O)c1ccccc1 (stereo unspecified)	2.5	5.9	-27.0	-3.4	27.0
CCOC(=O)[C@@]12CCCC3=C1N(CCC3)C(=O)[C@H]2CC(=O)N1CCOCC1	·	·	·	-3.1	·
NC(=O)c1ncn([C@@H]2O[C@H](C(=O)Nc3ccc(C(=O)N4CCCCC4)cc3)[C@@H](O)[C@H]2O)n1	·	·	·	-1.7	·
CC1=NN(c2ccccc2)C(=O)/C1=C/C=C/c1ccc(N(C)C)cc1	4.0	66.5*	-36.9	-1.3	36.9
COc1ccc(CCNC(=O)c2ccc(Br)cc2)cc1	-14.8	·	18.9	0.6	-18.9
Cc1ccc(-c2cc(C(=O)N/N=C\c3cnn(C)c3C)c3ccccc3n2)cc1C	-8.3	-9.3	-96.1	0.4	96.1*
O=C(COC(=O)Cc1c(Cl)cccc1Cl)NCc1ccccc1	·	7.4	·	-1.9	·
Cc1ccc(C2NC(=O)c3n[nH]c(C(C)C)c32)cc1 (stereo unspecified)	·	·	·	-0.4	·
COC(=O)c1cc2c(c3c4cc(F)ccc4n(S(=O)(=O)c4ccc(C)cc4)c13)C(=O)N(Cc1ccccc1OC)C2	·	·	·	-5.5	·
CC(=O)Nc1cccc(NC(=O)c2cc(-c3ccccn3)nc3ccc(Cl)cc23)c1	69.8*	20.0	0.6	-1.5	-0.6
COc1ccc2c(c1)N(C)/C(=C1/SC(=NCc3ccccc3)N(c3ccccc3)C1=O)S2	170.3*	-14.6	19.7	-1.9	-19.7
Cc1cccc(C)c1NC(=O)[C@H]1CC(=O)O[C@@H]1c1ccccc1	·	·	·	-4.8	·
COc1ccc(OC)c(-c2cc(C(=O)NCc3ccco3)no2)c1	-4.4	·	-80.6	-2.2	80.6*
Cc1ccc(NCc2nnc(SCC(=O)N3c4ccccc4Sc4ccccc43)o2)c(C)c1	-2.9	·	-23.3	-4.9	23.3
COc1cccc(NC(=O)Nc2nc(-c3ccc(OC)c(OC)c3)cs2)c1	1.3	·	-77.2	-7.4	77.2*
CCc1ccc(NC(=O)c2cnccn2)cc1	-3.7	·	4.5	1.6	-4.5
COC(=O)C1=C(C)N(C)C(=NCc2ccccc2)NC1c1ccccc1 (stereo unspecified)	·	·	·	1.0	·
COc1ccc2nc(C)c3c(c2c1)OC(C(C)(Cl)Br)C3 (stereo unspecified)	-12.8	-13.8	-71.3	-3.3	71.3*
CN(NC(=O)C(=O)NCc1ccco1)C(=O)NC1CCCCC1	·	·	·	-2.7	·
COCCCNC(=S)Nc1cc2oc3ccccc3c2cc1OC	-1.4	10.4	-88.1	-0.7	88.1*
Cc1cccn2c(=O)c(/C=C3\SC(=S)NC3=O)c(NCCCN3CCOCC3)nc12	82.8*	-30.2	·	4.6	·
CCCN(CCC)C1=CC(=[N+]2CCCC2)CC(C)(C)C1	5.1	·	83.5*	-3.9	-83.5
CC(C)COc1ccc(C(=O)OCC(=O)N(C)CC(=O)Nc2ccc(F)cc2)cc1	-2.8	18.3	·	-1.7	·
SMILES	Vif inh	H9c2 TAG inh	SR-BI DiI-HDL act	SMARCA2 activ	SR-BI DiI inh
c1ccc(-[n+]2nc(Nc3cccc4ccccc34)sc2-c2c3ccccc3cc3ccccc23)cc1	-3.6	106.3*	-41.8	·	41.8
COc1ccccc1C(=O)Nc1ccc(S(=O)(=O)Nc2cnc3ccccc3n2)cc1	-10.3	·	12.6	1.3	-12.6
COc1ccc(S(=O)(=O)Nc2cc3c(C(C)=O)c(C)oc3c3ccccc23)cc1	102.0*	30.2	-17.9	1.3	17.9
O=C(NCC(=O)N1CCCC(C(F)(F)F)C1)c1ccco1 (stereo unspecified)	6.1	2.6	7.8	0.6	-7.8
Nc1ccc(OCc2ccccc2)cc1	13.7	25.2	4.4	-0.8	-4.4
CC(CN(C)Cc1ccccc1)OC(=O)c1cccc(F)c1 (stereo unspecified)	4.7	·	69.5*	0.3	-69.5
CCSc1nc(N2CCCCC2)c2c(c1C#N)CCCC2	-4.4	-1.3	-76.4	-1.4	76.4*
COc1ccc(C(CCN2CCN(c3ccccc3)CC2)c2c(OC)cc(OC)c3c(-c4ccccc4)cc(=O)oc23)cc1 (stereo unspecified)	0.0	42.2	11.1	0.8	-11.1
COC(=O)c1cc2c(c3c4cc(F)ccc4n(S(=O)(=O)c4cccc(C)c4)c13)C(=O)N(C)C2	·	·	·	-2.1	·
Cc1cc(C(=O)CN2CCCCC2)c(C)n1-c1ccc(F)cc1	1.4	·	7.0	5.0	-7.0
O=C(NCc1ccc(OC(F)(F)F)cc1)c1cccc2c1C(=O)c1ccc(N3CCCCC3)cc1S2(=O)=O	55.1*	-7.1	6.6	0.3	-6.6
CCOc1ccc(OCc2ccc(C(=O)O)o2)cc1	2.5	8.0	20.9	6.2	-20.9
CCOc1ccc2nc(SCC(=O)N(C)C)[nH]c2c1	5.3	-5.4	4.0	7.9*	-4.0
Oc1c(C(c2ccc(Cl)cc2)N2CCCC2)cc(Cl)c2cccnc12 (stereo unspecified)	16.8	0.6	12.0	-1.6	-12.0
O=C(Nc1ncc(Cc2cc(Cl)ccc2Cl)s1)c1ccc([N+](=O)[O-])cc1	-14.3	11.6	-81.5	-3.5	81.5*
COC(=O)C1=C(C)N(C)C(=NCc2ccc(OC)cc2)NC1c1ccc(C(F)(F)F)cc1 (stereo unspecified)	·	·	·	-4.6	·
COCCCn1c(=O)/c(=C\c2ccccc2OC(F)F)s/c1=C(/C#N)C(N)=O	139.3*	0.4	-43.5	-2.5	43.5
O=C(CN1c2ccccc2Sc2ccccc21)NNC(=S)Nc1ccc(Cl)cc1Cl	-16.9	-13.3	-75.9	-1.3	75.9*
Cc1ccc2sc(NC(=O)c3ccc(N4C(=O)CCC4=O)cc3)nc2c1C	3.5	7.4	-60.8	-1.0	60.8
COc1cc(CNCCc2ccccc2)ccc1OCC(N)=O	-3.5	·	63.7*	-1.6	-63.7
COc1ccc(Cl)cc1C(=O)Nc1nc2ccccc2[nH]1	-10.9	·	-34.0	0.1	34.0
Oc1ccc(C[C@H]2CNC(=S)N2CC2CCCN2C[C@H](Cc2ccccc2)N2C[C@H](Cc3ccc(O)cc3)N(CC3CCCCCC3)C2=S)cc1 (stereo partly specified)	-15.4	75.2	85.6*	-3.8	-85.6
COc1ccc(OC)c(-c2cc(C(=O)Nc3cc(C)on3)no2)c1	62.7*	·	-71.1	3.0	?
COc1ccccc1CCC(=O)Nc1ccc2c(c1)CN(Cc1ccc(CO)o1)CC2	-5.9	3.4	-76.9	-0.3	76.9*
COc1ccc(CC(=O)Nc2ccc(-c3cn4ccc(C)cc4n3)cc2)cc1	-16.9	4.8	-82.7	2.5	82.7*
CCCC[C@H]1C2CC(OC(=O)Nc3cccc(F)c3)C(C2)[C@H]2CCCCN21 (stereo partly specified)	·	·	·	6.2	·
COc1ccc(-c2coc3cc(O)ccc3c2=O)cc1	56.8*	-18.7	-8.6	2.7	8.6
